Measurements taken from ChEMBL document CHEMBL1157465, “Design, synthesis, and biological evaluation of novel 3-aryl-4-(1H-indole-3yl)-1,5-dihydro-2H-pyrrole-2-ones as vascular endothelial growth factor receptor (VEGF-R) inhibitors” (J Med Chem, 2008).

Assays:
[1] = molecular target: Vascular endothelial growth factor receptor 2 (Homo sapiens, UniProt P35968); assay: Inhibition of human recombinant VEGFR2
Summary of the method: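 Recombinant human tyrosine kinases (EPHB4, TIE2, VEGF-R2, VEGF-R3), expressed in Sf9 insect cells as GST- or His-fusions, with poly(Glu,Tyr) 4:1 as substrate. Conditions: 1 µM [γ-33P]ATP, pH 7.5 HEPES buffer with Mg/Mn, DTT and vanadate, 30 °C for 80 min, 1% DMSO. Ten concentrations were tested and IC50 came from scintillation counting of incorporated 33P.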

[2] = molecular target: T1, Aurora kinase A (Homo sapiens, UniProt O14965); assay: Inhibition of human recombinant Aurora A
T1 sequence (O14965 whole entry): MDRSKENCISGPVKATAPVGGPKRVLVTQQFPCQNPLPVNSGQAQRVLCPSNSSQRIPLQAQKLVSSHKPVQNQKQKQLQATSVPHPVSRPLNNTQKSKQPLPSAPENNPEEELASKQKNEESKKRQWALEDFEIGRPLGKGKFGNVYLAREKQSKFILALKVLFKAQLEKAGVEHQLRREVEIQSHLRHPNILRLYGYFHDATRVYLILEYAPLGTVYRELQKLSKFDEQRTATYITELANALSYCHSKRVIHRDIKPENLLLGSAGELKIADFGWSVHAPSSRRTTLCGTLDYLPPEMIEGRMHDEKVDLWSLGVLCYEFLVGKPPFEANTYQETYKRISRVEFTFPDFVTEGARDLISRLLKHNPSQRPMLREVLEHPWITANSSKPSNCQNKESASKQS
Summary of the method: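 Aurora-A or Aurora-B, human cDNA expressed in Sf9 cells as tagged recombinant protein, phosphorylating Tetra(LRRWSLG). Reactions used 60 mM HEPES pH 7.5, Mg2+/Mn2+ (3 mM each), 1.2 mM DTT, vanadate and 1 µM [γ-33P]ATP, ran 80 min at 30 °C and were stopped with 2% H3PO4.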

[3] = molecular target: T2, Serine/threonine-protein kinase PLK4 (Homo sapiens, UniProt O00444); assay: Inhibition of human recombinant SAK
T2 sequence (O00444 whole entry): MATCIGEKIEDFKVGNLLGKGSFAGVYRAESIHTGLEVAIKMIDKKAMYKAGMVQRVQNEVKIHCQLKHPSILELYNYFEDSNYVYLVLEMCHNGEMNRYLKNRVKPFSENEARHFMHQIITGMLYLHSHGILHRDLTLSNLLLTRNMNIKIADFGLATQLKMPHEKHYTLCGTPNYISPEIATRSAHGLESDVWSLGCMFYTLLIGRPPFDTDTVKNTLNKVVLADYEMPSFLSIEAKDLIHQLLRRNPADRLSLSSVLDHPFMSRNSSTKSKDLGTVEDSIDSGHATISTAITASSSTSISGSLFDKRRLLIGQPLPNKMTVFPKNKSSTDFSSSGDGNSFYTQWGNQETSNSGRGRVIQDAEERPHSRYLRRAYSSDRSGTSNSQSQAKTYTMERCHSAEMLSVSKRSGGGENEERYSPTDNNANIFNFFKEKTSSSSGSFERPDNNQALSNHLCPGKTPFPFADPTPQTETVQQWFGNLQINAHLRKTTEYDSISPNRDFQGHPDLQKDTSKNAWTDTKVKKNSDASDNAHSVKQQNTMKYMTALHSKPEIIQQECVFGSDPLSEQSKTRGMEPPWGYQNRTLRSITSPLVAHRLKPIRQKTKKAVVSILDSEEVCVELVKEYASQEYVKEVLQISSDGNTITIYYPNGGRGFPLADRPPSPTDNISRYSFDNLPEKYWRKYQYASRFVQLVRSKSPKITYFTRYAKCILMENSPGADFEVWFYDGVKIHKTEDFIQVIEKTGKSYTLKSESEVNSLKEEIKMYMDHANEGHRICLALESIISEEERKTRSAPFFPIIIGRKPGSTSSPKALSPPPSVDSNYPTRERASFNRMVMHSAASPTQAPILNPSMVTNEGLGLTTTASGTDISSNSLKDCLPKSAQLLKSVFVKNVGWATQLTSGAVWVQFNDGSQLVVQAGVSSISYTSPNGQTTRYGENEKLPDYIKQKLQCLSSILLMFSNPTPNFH
Summary of the method: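 Human kinase expressed from cDNA in Sf9 cells (baculovirus) as GST- or His-tagged protein, affinity-purified. 10 compound concentrations, 1% DMSO final, 30 °C for 80 min. Stopped with H₃PO₄, 33P incorporation counted, IC50 derived.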

[4] = molecular target: T3, Receptor-type tyrosine-protein kinase FLT3 (Homo sapiens, UniProt P36888); assay: Inhibition of human recombinant FLT3
T3 sequence (P36888 whole entry): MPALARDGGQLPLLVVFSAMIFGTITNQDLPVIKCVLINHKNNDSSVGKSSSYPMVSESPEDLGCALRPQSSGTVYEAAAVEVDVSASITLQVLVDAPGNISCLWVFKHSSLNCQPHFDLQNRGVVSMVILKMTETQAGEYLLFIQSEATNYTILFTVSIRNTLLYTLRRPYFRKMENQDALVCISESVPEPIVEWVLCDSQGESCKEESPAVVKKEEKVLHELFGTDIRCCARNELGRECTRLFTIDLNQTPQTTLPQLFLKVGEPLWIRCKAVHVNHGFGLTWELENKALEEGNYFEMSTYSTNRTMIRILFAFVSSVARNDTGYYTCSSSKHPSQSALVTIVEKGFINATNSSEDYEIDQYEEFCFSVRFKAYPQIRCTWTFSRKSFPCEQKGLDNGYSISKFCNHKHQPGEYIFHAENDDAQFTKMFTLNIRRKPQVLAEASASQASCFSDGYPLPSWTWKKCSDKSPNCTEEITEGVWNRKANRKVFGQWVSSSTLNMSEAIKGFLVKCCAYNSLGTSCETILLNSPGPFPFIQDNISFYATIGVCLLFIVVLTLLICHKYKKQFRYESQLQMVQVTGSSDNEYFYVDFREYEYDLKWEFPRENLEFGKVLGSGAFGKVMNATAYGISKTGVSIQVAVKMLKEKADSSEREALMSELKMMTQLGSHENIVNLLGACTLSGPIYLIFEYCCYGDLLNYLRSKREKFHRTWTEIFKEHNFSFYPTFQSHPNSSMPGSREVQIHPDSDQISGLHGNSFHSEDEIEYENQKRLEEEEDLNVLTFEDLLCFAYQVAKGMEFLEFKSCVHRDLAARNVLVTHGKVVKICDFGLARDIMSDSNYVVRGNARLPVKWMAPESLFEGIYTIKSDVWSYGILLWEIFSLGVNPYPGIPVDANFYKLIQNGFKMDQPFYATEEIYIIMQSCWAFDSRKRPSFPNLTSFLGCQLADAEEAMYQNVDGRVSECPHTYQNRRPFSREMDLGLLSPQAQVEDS
Summary of the method: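 Human kinases expressed in Sf9 cells via baculovirus as GST or His fusions and affinity purified. 33PanQinase assay in 60 mM HEPES-NaOH pH 7.5, 3 mM MgCl2, 3 mM MnCl2, 3 µM orthovanadate, 1.2 mM DTT, 1 µM [γ-33P]ATP, 1% DMSO; 30 °C, 80 min. Substrates: poly(Glu,Tyr) 4:1 for ERBB2, IGF1-R and SRC; poly(Ala,Glu,Lys,Tyr) 6:2:5:1 for FLT3. IC50 from 10 concentrations by scintillation counting.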

Vascular endothelial growth factor receptor 2, sequence (P35968 whole entry, the tested form may be a part): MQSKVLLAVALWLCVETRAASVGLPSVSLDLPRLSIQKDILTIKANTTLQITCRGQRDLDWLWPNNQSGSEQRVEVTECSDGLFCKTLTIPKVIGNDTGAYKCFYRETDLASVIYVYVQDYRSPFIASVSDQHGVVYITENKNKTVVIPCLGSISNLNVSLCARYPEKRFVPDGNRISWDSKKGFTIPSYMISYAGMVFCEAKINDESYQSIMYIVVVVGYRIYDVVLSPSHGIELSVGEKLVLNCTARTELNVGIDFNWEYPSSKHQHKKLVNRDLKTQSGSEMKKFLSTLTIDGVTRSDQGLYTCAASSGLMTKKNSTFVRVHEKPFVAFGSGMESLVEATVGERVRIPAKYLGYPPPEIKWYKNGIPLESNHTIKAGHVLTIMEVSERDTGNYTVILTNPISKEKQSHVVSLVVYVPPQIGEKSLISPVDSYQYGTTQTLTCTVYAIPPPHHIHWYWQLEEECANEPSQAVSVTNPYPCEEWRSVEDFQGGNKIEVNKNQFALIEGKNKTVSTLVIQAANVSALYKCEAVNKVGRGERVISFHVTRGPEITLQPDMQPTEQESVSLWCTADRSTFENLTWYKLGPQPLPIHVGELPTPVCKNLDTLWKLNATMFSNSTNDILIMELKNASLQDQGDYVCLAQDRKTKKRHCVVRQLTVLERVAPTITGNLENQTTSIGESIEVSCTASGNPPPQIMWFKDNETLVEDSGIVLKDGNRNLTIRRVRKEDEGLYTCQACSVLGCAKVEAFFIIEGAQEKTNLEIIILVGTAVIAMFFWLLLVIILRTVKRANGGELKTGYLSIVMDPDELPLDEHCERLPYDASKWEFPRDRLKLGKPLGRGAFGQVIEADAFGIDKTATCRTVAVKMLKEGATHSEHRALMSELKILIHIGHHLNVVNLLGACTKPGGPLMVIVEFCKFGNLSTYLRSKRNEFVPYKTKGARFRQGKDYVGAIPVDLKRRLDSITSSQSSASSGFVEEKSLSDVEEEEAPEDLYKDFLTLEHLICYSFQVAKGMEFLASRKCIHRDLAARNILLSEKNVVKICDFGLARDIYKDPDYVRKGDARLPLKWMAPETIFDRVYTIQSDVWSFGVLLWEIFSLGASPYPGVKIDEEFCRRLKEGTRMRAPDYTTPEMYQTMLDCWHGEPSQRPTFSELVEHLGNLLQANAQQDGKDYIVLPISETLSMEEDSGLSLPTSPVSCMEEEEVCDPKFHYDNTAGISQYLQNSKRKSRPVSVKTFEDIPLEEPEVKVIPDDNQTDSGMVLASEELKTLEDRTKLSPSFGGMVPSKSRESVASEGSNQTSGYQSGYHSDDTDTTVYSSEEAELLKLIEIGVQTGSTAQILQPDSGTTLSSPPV

| IC50 [1] | IC50 [2] | IC50 [3] | IC50 [4] | SMILES |
| --- | --- | --- | --- | --- |
| 13 µM | 16 µM | 12 µM | 9.9 µM | COc1ccc(C2=C(c3c[nH]c4ccccc34)C(=O)NC2)cc1 |
| 11 µM | 3.2 µM | 7.7 µM | 2.2 µM | COc1cc(C2=C(c3c[nH]c4ccccc34)C(=O)NC2)cc(OC)c1OC |

The next lines start with the compound.

| SMILES | IC50 [1] | IC50 [2] | IC50 [3] | IC50 [4] |
| --- | --- | --- | --- | --- |
| COc1cc(C2=C(c3cn(COC(C)(C)C)c4ccccc34)CNC2=O)cc(OC)c1OC | 4.4 µM | 30 µM | 28 µM | 20 µM |
| COc1cc(C2=C(c3cn(C)c4ccccc34)C(=O)NC2)cc(OC)c1OC | 15 µM | 3.2 µM | 9.2 µM | 5 µM |
| COc1cc(C2=C(c3cn(CC(O)CO)c4ccccc34)CNC2=O)cc(OC)c1OC (centres undefined) | 4.2 µM | 47 µM | 16 µM | 3 µM |
| COc1cc(C2=C(c3c[nH]c4ccccc34)CNC2=O)cc(OC)c1OC | 0.031 µM | 16 µM | 10 µM | 6.1 µM |
